Laboratory results published in ChEMBL document CHEMBL4229470, “Synthetic molecules for disruption of the MYC protein-protein interface” (Bioorg Med Chem, 2018).
In brackets after ≈: the same amount, converted by molar mass. Activity calls are given as the source filed them. The calls are words filed in the database; no cut-off is given here.

What was measured:
[1] = target: Protein max (Homo sapiens) (UniProt P61244); assay: Binding affinity to His-tagged monomeric Max (unknown origin) expressed in Escherichia coli BL21 at 10 uM by Bio-FET analysis
Protein max (Homo sapiens), sequence (P61244 whole entry): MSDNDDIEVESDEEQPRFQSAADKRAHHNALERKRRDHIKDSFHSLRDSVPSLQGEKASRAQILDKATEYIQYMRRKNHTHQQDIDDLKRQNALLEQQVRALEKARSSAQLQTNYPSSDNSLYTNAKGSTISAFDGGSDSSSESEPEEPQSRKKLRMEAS
Method in brief: (§1)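 Bio-FET chip screening at 10 μM against monomeric MAX (mMAX), MYC-MAX and MAX-MAX dimers. Heterodimers stabilized by a disulfide through a C-terminal cysteine introduced into the MYC bHLH and MAX constructs.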

[2] = Solubility in pH 6 MES buffer by dynamic light scattering assay; type: physicochemical
Method in brief: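 Dynamic light scattering in MES, pH 6.0, with <0.1% DMSO.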

c-Myc/Max (Homo sapiens) [3] = target: T1, c-Myc/Max (Homo sapiens) (UniProt P01106+P61244); assay: Inhibition of biotin-labeled EBOX dsDNA binding to Myc-Max (unknown origin) at 10 uM preincubated for 15 mins followed by test compound-protein mixture addition to biotin-labeled EBOX dsDNA immobilized chip measured over 2.5 mins by SPR analysis; type: protein-complex assay
Method in brief: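 SPR. Disulfide-stabilized MYC-MAX dimer incubated with compound at 10 μM, then flowed over a DNA chip surface; sensorgram perturbation compared with vehicle control.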

[4] = target: Protein max (Homo sapiens) (UniProt P61244); assay: Binding affinity to His-tagged dimeric Max (unknown origin) expressed in Escherichia coli BL21 at 10 uM by Bio-FET analysis; method in brief: as §1
c-Myc/Max (Homo sapiens) [5] = target: T1, c-Myc/Max (Homo sapiens); assay: Binding affinity to His-tagged Myc/Max (unknown origin) expressed in Escherichia coli BL21 at 10 uM by Bio-FET analysis; method in brief: as §1
[6] = target: Myc proto-oncogene protein (Homo sapiens) (UniProt P01106); assay: Binding affinity to His-tagged Myc (unknown origin) expressed in Escherichia coli BL21 at 10 uM by Bio-FET analysis relative to KJ-Pyr-9
Myc proto-oncogene protein (Homo sapiens), sequence (P01106 whole entry): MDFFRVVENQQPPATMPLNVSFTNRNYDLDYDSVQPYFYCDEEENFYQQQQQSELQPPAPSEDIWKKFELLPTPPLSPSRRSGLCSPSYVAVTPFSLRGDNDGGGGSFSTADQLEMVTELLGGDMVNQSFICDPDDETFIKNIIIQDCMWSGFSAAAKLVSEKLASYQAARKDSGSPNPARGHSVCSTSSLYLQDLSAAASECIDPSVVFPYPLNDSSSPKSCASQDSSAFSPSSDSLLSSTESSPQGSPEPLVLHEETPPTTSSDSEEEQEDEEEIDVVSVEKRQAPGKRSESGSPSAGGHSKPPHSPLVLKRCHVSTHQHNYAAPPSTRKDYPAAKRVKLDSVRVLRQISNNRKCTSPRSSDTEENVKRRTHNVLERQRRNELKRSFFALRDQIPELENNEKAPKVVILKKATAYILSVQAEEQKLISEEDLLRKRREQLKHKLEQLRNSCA
Method in brief: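 His-tagged MYC bHLH construct immobilized on a Bio-FET chip. Compounds at 10 μM in 3% DMSO in MES buffer; chip response at 10 μM normalized to a 10 μM reference ligand (saturating, maximal signal) run on each chip.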

dsDNA = assay: Binding affinity to biotin-labeled EBOX dsDNA (unknown origin) at 10 uM measured over 2.5 mins by SPR analysis; type: nucleic-acid assay
Method in brief: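 SPR check of compound alone flowed over the DNA surface, without protein.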

[7] = Clearance in C57Bl6 mouse at 10 mg/kg, iv by LC-MS analysis; type: ADME, organism-based; settings: in vivo
Method in brief: (§2)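 Pharmacokinetic parameters determined in C57Bl6 mice.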

[8] = Drug metabolism in rat liver microsomes assessed as oxidized furan ion formation by measuring parent compound remaining at 5 uM after 45 mins by LC-MS analysis; type: ADME, microsome; settings: 0.75 h
Method in brief: (§3)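 Compounds incubated with rat liver microsomes at 37 °C for the indicated times; mass analysis monitoring the oxidized furan ion; recovery calculated from the AUC of the extracted ion.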

Mus musculus = assay: AUMC (0 to infinity) in C57Bl6 mouse at 10 mg/kg, iv by LC-MS analysis; type: ADME, organism-based; settings: in vivo; method in brief: as §2
[9] = Drug metabolism in rat liver microsomes assessed as oxidized furan ion formation by measuring parent compound remaining at 5 uM after 7 mins by LC-MS analysis; type: ADME, microsome; method in brief: as §3
[10] = Drug metabolism in rat liver microsomes assessed as oxidized furan ion formation by measuring parent compound remaining at 5 uM after 15 mins by LC-MS analysis; type: ADME, microsome; settings: 0.25 h; method in brief: as §3
[11] = MRT in C57Bl6 mouse at 10 mg/kg, iv by LC-MS analysis; type: ADME, organism-based; settings: in vivo; method in brief: as §2
[12] = Drug metabolism in rat liver microsomes assessed as oxidized furan ion formation by measuring parent compound remaining at 5 uM after 3 mins by LC-MS analysis; type: ADME, microsome; settings: 0.05 h; method in brief: as §3
[13] = AUC (0 to infinity) in C57Bl6 mouse at 10 mg/kg, iv by LC-MS analysis; type: ADME, organism-based; design: dose 10 mg/kg, route intravenous, time infinity; settings: in vivo; method in brief: as §2
[14] = Drug metabolism in rat liver microsomes assessed as oxidized furan ion formation by measuring parent compound remaining at 5 uM after 25 mins by LC-MS analysis; type: ADME, microsome; method in brief: as §3
[15] = Terminal half life in rat at 1 mg/kg, iv; type: ADME, organism-based; settings: in vivo, read-out: beta t1/2 (converted)
[16] = Volume of distribution at steady state in C57Bl6 mouse at 10 mg/kg, iv by LC-MS analysis; type: ADME, organism-based; settings: in vivo; method in brief: as §2
[17] = Clearance in rat at 1 mg/kg, iv; type: ADME, organism-based; settings: in vivo
[18] = Terminal half life in C57Bl6 mouse at 10 mg/kg, iv by LC-MS analysis; type: ADME, organism-based; settings: in vivo, read-out: beta t1/2 (converted); method in brief: as §2
[19] = AUC (0 to infinity) in rat at 1 mg/kg, iv; type: ADME, organism-based; design: dose 1 mg/kg, time infinity, route intravenous; settings: in vivo
Rattus norvegicus = assay: AUMC (0 to infinity) in rat at 1 mg/kg, iv; type: ADME, organism-based; settings: in vivo
[20] = MRT in rat at 1 mg/kg, iv; type: ADME, organism-based; settings: in vivo

SMILES | Activity [1] | solubility [2] [µM] | inhibition (c-Myc/Max (Homo sapiens) [3]) | Activity [4] | Activity (c-Myc/Max (Homo sapiens) [5]) | Activity [6] [%] | Activity (dsDNA) | further results
COc1ccc(-c2cc(-c3ccc(C(N)=O)cc3)nc(-c3ccccc3)n2)cc1 | inactive | < 1 | inactive | inactive | inactive | 0 | inactive | 
N#Cc1ccc(-c2cc(-c3ccc(C(N)=O)cc3)nc(-c3ccco3)n2)cc1 | inactive | 8 (≈ 2.93 µg/mL) | Active | inactive | inactive | 66 | inactive | 
c1coc(-c2cc(-c3nccs3)cc(-c3ccc(-c4nccs4)cc3)n2)c1 | inactive | < 1 | Active | inactive | inactive | 188 | inactive | 
N#Cc1ccc(-c2cc(-c3ccc(C(N)=O)cc3)cc(-c3cnco3)n2)cc1 | inactive | 250 (≈ 91.6 µg/mL) | inactive | inactive | inactive | 0 | inactive | 
N#Cc1ccc(-c2cc(-c3ccc(C(N)=O)cc3)cc(-c3cncs3)n2)cc1 | inactive | 64 (≈ 24.5 µg/mL) | Active | inactive | inactive | 79 | inactive | 
N#Cc1ccc(-c2cc(-c3ccc(C(N)=O)cc3)cc(-c3cccc(F)c3)n2)cc1 | inactive | 2 (≈ 0.787 µg/mL) | inactive | inactive | inactive | 0 | inactive | 
CS(=O)(=O)NC(=O)c1ccc(-c2cc(-c3ccc(C#N)cc3)nc(-c3ccco3)c2)cc1 | inactive | 32 (≈ 14.2 µg/mL) | Active | inactive | inactive | 76 | inactive | 
N#Cc1ccc(-c2cc(-c3ccc(-c4nnn[nH]4)cc3)cc(-c3ccco3)n2)cc1 | inactive | 18 (≈ 7.03 µg/mL) | Active | inactive | inactive | 92 | inactive | 
Cn1ccnc1-c1cc(-c2ccc(C(N)=O)cc2)cc(-c2ccc(C#N)cc2)n1 | inactive | 8 (≈ 3.04 µg/mL) | Active | inactive | inactive | 41 | inactive | 
NC(=O)c1ccc(-c2cc(-c3ccc(-c4cnco4)cc3)nc(-c3ccco3)c2)cc1 | inactive | 15 (≈ 6.11 µg/mL) | Active | inactive | inactive | 154 | inactive | 
N#Cc1ccc(-c2cc(-c3ccc(C(=O)NN)cc3)cc(-c3ccco3)n2)cc1 | inactive | 500 (≈ 190 µg/mL) | inactive | inactive | inactive | 0 | inactive | 
N#Cc1ccc(-c2cc(-c3ccc(C(N)=O)cc3)nc(-c3cc[n+]([O-])cc3)n2)cc1 | inactive | 25 (≈ 9.84 µg/mL) | inactive | inactive | inactive | 0 | inactive | 
CNC(=O)c1ccc(-c2cc(-c3ccc(C#N)cc3)nc(-c3ccco3)c2)cc1 | inactive | 25 (≈ 9.49 µg/mL) | Active | inactive | inactive | 3.2 | inactive | 
N#Cc1ccc(-c2cc(-c3ccc(C(N)=O)cc3)cc(-c3ccco3)n2)cc1 | inactive | 10 (≈ 3.65 µg/mL) | Active | inactive | inactive | 106 | inactive | 
Cn1nncc1-c1cc(-c2ccc(C(N)=O)cc2)cc(-c2ccc(C#N)cc2)n1 | inactive | 32 (≈ 12.2 µg/mL) | Active | inactive | inactive | 55 | inactive | 
NC(=O)c1ccc(-c2cc(-c3ccc(-c4nccs4)cc3)nc(-c3ccco3)c2)cc1 | inactive |  | Active | inactive | inactive | 97 | inactive | clearance [7]: 3.8 mL/min/kg; Stability [8]: 62.23%; AUMC (Mus musculus): 190000 ng·h/mL; Stability [9]: 80.8%; Stability [10]: 74.39%; MRT [11]: 4.3 h; Stability [12]: 84.31%; AUC(0-inf) [13]: 44000 ng·h/mL; Stability [14]: 67.5%
NC(=O)c1ccc(-c2cc(-c3ccc([N+](=O)[O-])cc3)nc(-c3ccco3)c2)cc1 | inactive | 8 (≈ 3.08 µg/mL) |  | inactive |  |  | inactive | clearance [7]: 115 mL/min/kg; half-life [15]: 1.6 h; Stability [8]: 22%; Vd [16]: 6.44 L/kg; clearance [17]: 65 mL/min/kg; AUMC (Mus musculus): 1360 ng·h/mL; Stability [9]: 31.47%; half-life [18]: 1 h; AUC(0-inf) [19]: 258 ng·h/mL; Stability [10]: 25.88%; MRT [11]: 0.94 h; AUMC (Rattus norvegicus): 427 ng·h/mL; Stability [12]: 49.69%; AUC(0-inf) [13]: 1450 ng·h/mL; Stability [14]: 20.91%; MRT [20]: 1.7 h
